Reference: the EternaBench riboswitch data

Test system: MS2 coat protein
Assay: apparent Kd, MS2 coat protein; higher = weaker binding; RNA-MaP array; FMN 200 µM where present
Procedure, shortened: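 Designs on Illumina sequencing-chip clusters, transcribed by stalled E. coli RNA polymerase, were exposed to SNAP-549-labelled MS2 coat protein in doubling steps from 0.7 or 1.5 nM up to 3 µM, without and then with constant ligand. The buffer held 100 mM Tris-HCl pH 7.5, 80 mM KCl, 4 mM MgCl2, BSA, DTT, yeast tRNA and Tween-20. Apparent Kd values are medians of filtered per-cluster binding-curve fits to green signal normalised to red-channel RNA signal and control-cluster median Fmax.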

[1] = designed as: ON switch for flavin mononucleotide, no ligand
[2] = ligand present: flavin mononucleotide, designed as: ON switch for flavin mononucleotide
[3] = designed as: OFF switch for flavin mononucleotide, no ligand
[4] = ligand present: flavin mononucleotide, designed as: OFF switch for flavin mononucleotide

Sequence | apparent Kd [1] [nM] | apparent Kd [2] [nM] | apparent Kd [3] [nM] | apparent Kd [4] [nM]
UUACUCAUGUAAGGAUAUGCAGCCGAAACGGCUGCAGAAGGUACUAAAAUACAUGAGGAUCACCCAUGUCUUUUUAAUAUAGAC | 151 | 80.1 |  | 
AACACAACAUGAAACAUGAGGAUCACCCAUGUUGUUUGUAAUCAGGAUAUGAUCUCAAGAAUGAAUUAGAAGGGAUAGGGAGGG | 35.8 | 47.1 |  | 
GGGCAAUAGUAGAAGGGAUAUACGAAAGGUAUAUCAGGAUAUACAUGAGGAUCACCCAUGUUCUAACAGUGAUAGUCCUCCCUA |  |  | 24.3 | 171
GCCUUAUCUGUCAGGAUAUACAAUUUUUUUUUUUUGUAGAAGGGACAUGAGGAUCACCCAUGUACAUUACAUUG |  |  | 34 | 57.9
CCGGCUGCUGUGAGGAUAUGCCUGUGCGCCCGCGGGCAGAAGGCACAUGAGGAUCACCCAUGUCCUGCGGUCCC |  |  | 39 | 41.2
UUCAAAUUCGUAGGAUAUGUAUAAAUUAUCUACAUGAGGAUCACCCAUGUUUUCAUUUUAAAUUGACAGAAGGACGUAAUCUUA | 16.4 | 7.87 |  | 
UUUAUAUUCAGAGGAUAUUAAUGUAGUAUAAUAUAAGAAGGCUGUUUGUUUUGUAAAGUUAUUAUACAUGAGGAUCACCCAUGU | 18.4 | 15.5 |  | 
GCGUGACAUGAGGAUCACCCAUGUACUCGAGAAAUCGAGUGUAGAAGGGUGACCGGUCGUUUGGCACAGGAUAUACACGCUGUG | 27.3 | 16.3 |  | 
CGUCUGUGAGGAUAUGGUAUCGUUUACAUGAGGAUCACCCAUGUUUCAUGGGACUAGAGACUAGAAGGUACUGACG |  |  | 1310 | 870
UUAUCUAUGUAAGGAUAUAGAUGAUAUACGCAUCCGACAUGAGGAUCACCCAUGUUAUAUUUUGUCUAGAAGGUACAUUGUCGG | 204 | 179 |  | 
AACGCACGAGAUGGCUGGGAUACUAAGGAUAUGACAUGAGGAUCACCCAUGUACGCGAUCCAUGGUCAGAAGGUAGUAAUUCGC |  |  | 37 | 91.2
UGUCGGAGCAGAGGAUAUUACAUGAGGAUCACCCAUGUAUGAACCAAUAGCUUGAAACAGCAAUGUAAGAAGGCUGCUCCGACA |  |  | 7.66 | 84.2
CUGGAUCACGCAGGAUAUUACAUGAGGAUCACCCAUGUCAGGACUGCAAUAUCGUCUCCUCAUUGUGAGAAGGGCGGAAUCAUU |  |  | 17.7 | 86.8
GCGCAGUCAGGAUAUGCCGCUGGCGAUCACCGUGGGCAAAGGCAGAAGGGACAUGAGGAUCACCCAUGUGGCGC |  |  | 72.1 | 32.9
AAAGAACAUGAGGAUCACCCAUGUGAGGAUAUACGAGCGUGAGAAAGAUAAAACGAGCGUAGAAGGCACAAGAA |  |  | 76.9 | 81.5
UUUUAUUAGUAGAAGGACGGAGAGUAUGUAGUCGUAGGAUAUACAUAAGACAUGAGGAUCACCCAUGUGUGUAUUUUGGGUAUG |  |  | 15.7 | 13.2
CGUGCGUAUGUGAGGAUAUGCUGGUCCUUGGCUCGGCAGAAGGCACAUGAGGAUCACCCAUGUGGUGUCGUACC |  |  | 21.9 | 58.6
UGAUCUCGGGUUAGGAUAUACUGACAACAUAGACAGUAGAAGGAACAUGAGGAUCACCCAUGUGCAUUAACCAU |  |  | 25.1 | 59.3
UAGCUUGACGCAGGAUAUCCAAGGCUGAAAUGAGGAGAAGGGCGCCAAACAUGAGGAUCACCCAUGUAUUAUGCAGGGUCCUCA |  |  | 362 | 180
UGGUACUAGGGAGGAUAUGGGAAGAUACAUGAGGAUCACCCAUGUUUAAGAAUGCCGAGAGGGAACUAGAAGGCCCUAGUACCU |  | 14.5 |  | 
ACAUGAGAUCUAGGAUAUAUUGUACCUACAUGUGACAUGAGGAUCACCCAUGUGGUAAGUAUGACAUAGAAGGAGAAGAUAUGU | 71 | 54.3 |  | 
AAAUAAACUACGAAGAUAUCCUCACAUGAGGAUCACCCAUGUCAGGAUAUUUGUCCUAAAAGGACAGAGAAGGGACGUCGUAGA |  |  | 5.09 | 7.54
CGCAACUCAGAUCUGUUAAACAUGAGGAUCACCCAUGUAUUGAGAAGGAGGAAGAAGAGAGAUUCCUAGGAUAUCAGAGUUGCG |  |  | 6.62 | 6.98
CGGCCCGAUCGAGGAUAUAAGUCUAGGACAUGAGGAUCACCCAUGUAUGUCUUAGAAGGCGAUCGGGCCAGCCUGUUACAGGCA | 28.5 | 6.43 |  | 
AAGUACGUAAAGAAGGCGCGGGCAACCAUUCUGCGAGGAUAUUUACAUGAGGAUCACCCAUGUGCAUGGGAUCGAGAAGAAUUG |  |  | 159 | 41.9
AAAGUACAUGAGGAUCACCCAUGUCCCAAUGAAUAAGGAUAUACGAAAAUAAAAUAAAAUGUAGAAGGUAUAAUAG | 31.6 | 27.2 |  | 
AAAAAGGCAGGAUAUACAUGAGGAUCACCCAUGUUAAAAAAAAAAAAAAAAAAAAAGUGUAGAAGGGCCAAAAA |  |  | 55.6 | 55
GUGACGAUGUAAGGAUAUGCUGAGGAAUACUCAGCAGAAGGUACAUGAGGAUCACCCAUGUAAAUAAUAAUAAAUAAACGUCAC |  |  | 15.2 | 24.1

Sequence | apparent Kd [1] [nM] | apparent Kd [2] [nM] | apparent Kd [3] [nM] | apparent Kd [4] [nM]
GGAUCCAACACAGGAUAUGCUGGACUUUGUCCAGCAGAAGGGUGUACAUGAGGAUCACCCAUGUAUUGGAUCCAUAUAUUUAAU | 996 | 80.8 |  | 
AGCUGUGGCCGAGGAUAUCUAACUUCAAUAACCGAAAUAUAAUCGGACAUGAGGAUCACCCAUGUAGAGAAGGCGGUCUCAGCA |  |  | 15.2 | 20.1
AGCUGUGGCCGAGGAUAUCUGAACCUUCAAACCGAAAUAUAAUCGGACAUGAGGAUCACCCAUGUAGAGAAGGCGGUCUCAGCA |  |  | 12 | 22.6
CCCGGGCCUGUGAGGAUAUCGGGCCCGAAAGGGCCCGAGAAGGCACAUGAGGAUCACCCAUGUAAGGGUUUGGG |  |  | 27.4 | 19.7
GCAGCAAUUUAAAACAUGAGGAUCACCCAUGUCGAGUGUUAUGAGGAUAUGCAUCGGAUGAAGAUGCAGAAGGCAUUGUGCUGC | 6.32 | 6.72 |  | 
CAGCGUACCAGAGGAUAUGAUUGUGGGUAAAGAGCGCUUAGGUGGCUACAUGAGGAUCACCCAUGUCAGAAGGCUGGAGUUCAA |  |  | 279 | 129
CUGAGGUAAGGAUAUAGGAGAGAAGAUAAGGUAUGAGAGUUCUAGAAGGUACAUGAGGAUCACCCAUGUUAGGG |  |  | 477 | 235
ACAGGCUUCGAGAAGGACAUGAGGAUCACCCAUGUGCGUGUGAAGCAGCCGUGAGGCUGCAUCAUGUAGGAUAUCGGAGUCUGG |  |  | 76 | 504
UUUUUUUUAGUAAGGAUAUGAUGCAGGAAACUGCGUCAGAAGGUACAUGAGGAUCACCCAUGUUAAUUUUGUUU |  |  | 18.8 | 20.4
UAUUAUCACGAAGGAUAUGCUUACAUGAGGAUCACCCAUGUAUGUAUAUUGAUCCAGAGUUUUGAGCAGAAGGUCGUGAGUAAA |  |  | 41.8 | 250
GCUUUAGUAUCACAUGUAUUACAUGAGGAUCACCCAUGUUACUAGGAUAUGUAUUAGAAUUUACAACAGAAGGAGUAAGAAUGU |  |  | 7.49 | 8.93
AGGCGAGUAGGAUAUGCGUUUUUACGGGAAAGCUGGAUGGUACAUGAGGAUCACCCAUGUAGAAGGGCUCUGAA |  |  | 23.4 | 21.8
GGGUUACAUGAGGAUCACCCAUGUGAGGAUAUGAUACUAUGUACUUCGGUACAUAGUAUCAGAAGGCACAUAAA |  |  | 124 | 122
UGAUUACGAGGAUAUACAUGAGGAUCACCCAUGUAGUCAGGGCCCAUACUCCGAGCAUGUAGAAGGCGUUGUCU |  |  | 32.7 | 48.8
GGUACUCAAAGAGUACCAAUACGAACAUGAGGAUCACCCAUGUAGGAUAUGCUAAAACCGGAGUAGCAGAAGGACAUGUGCCUA |  |  | 15.3 | 66.6
GAUUUUUCUGAGGAUAUUGCAUCACCCGAUCUAUAAGAAGGCAGAACAUGAGGAUCACCCAUGUGGGUUUCUAG |  |  | 22.1 | 45.6
GCCCGGGCUAACAUGAGGAUCACCCAUGUGUUAUACUUAAUAUAGGAUAUGUUUAUACUUUUUGGGCAGAAGGAUGGCCCGGGC | 68.2 | 61.7 |  | 
UUAAAUCAUGUAGGAUAUGCAUGGCGAAGCUACGCAGAAGGACAUGAGGAUCACCCAUGUUCUAGCGUCUCAGUAGAGAUGCAA |  |  | 18.4 | 63.3
UUAUCUCAUGAGAAGGACAUGAGGAUCACCCAUGUAGGAUAUCAUGGGUCAGUGGAAUUGAAUCUUCGGAUUCAAUUACUCUAC | 60.6 | 11.5 |  | 
GGUCCACGAGGAUAUCGAUUAUAGUACAUGAGGAUCACCCAUGUUGUCCAGGUUUCGUUUCGAGAAGGCGUGGGUU |  |  | 88.4 | 52.6
CUUUUGUGAGGAUAUUAGUAGUAAAUAAAUAAAAUUACUUCUGAGAAGGCACAUGAGGAUCACCCAUGUUCCUC |  |  | 30.6 | 123
AUGACGGCAGGAUAUACAUGAGGAUCACCCAUGUAAAUUUUUCGUUUACCUUGACCGUGUAGAAGGGCCCAACC |  |  | 14.5 | 16.1
GGAUGAGAAACUCAUCCUUAACGAACAUGAGGAUCACCCAUGUAGGAUAUGCUACUCAAAGAGUAGCAGAAGGACAUGUGCCUU |  |  | 29.9 | 264
AUAAGUUCGUCAGGAUAUACAUGAGACAGUAAUGUUUCAGGUAUGAUCACAUGAGGAUCACCCAUGUAGAAGGGACGAGCUUAU |  |  | 6.48 | 20.6
UUCGUGCAGCUUUGCUGUACGCGUACAUGAGGAUCACCCAUGUAGGAUAUAGUAGGCAAAGCUUACUAGAAGGAUAUAGUGAUC |  |  | 47.6 | 47.3
UGUAAAUUAUUAAGUAAUUAGGCGAAGGAUAUAUAACAUGAGGAUCACCCAUGUACUAAAUUGAAGUAGAAGGUUGAACAUUUC | 14.5 | 12.9 |  | 
CAGAUAAAAGUGUGGUCCUCGACAUGAGGAUCACCCAUGUACGAGGAUAUGUAAUAUACGGUAUAGCAGAAGGCGUAUGGGUGU |  |  | 37.7 | 36.2
